Reference: ChEMBL document CHEMBL4024792, “(N-Hydroxycarbonylbenylamino)quinolines as Selective Histone Deacetylase 6 Inhibitors Suppress Growth of Multiple Myeloma in Vitro and in Vivo” (J Med Chem, 2018)
The source made the active and inactive calls. No cut-off for these calls is given here.

Legend:
RPMI-8226 [1] = assay: Cell cycle arrest in human RPMI8226 cells assessed as accumulation at sub-G1 phase at 5 uM after 24 hrs by propidium iodide staining based flow cytometry (reference value: 12.25%); format: functional
U-266 [2] = assay: Cell cycle arrest in human U266 cells assessed as accumulation at sub-G1 phase at 5 uM after 24 hrs by propidium iodide staining based flow cytometry (reference value: 10.76%); format: functional
NCI-H929 [3] = assay: Cell cycle arrest in human NCI-H929 cells assessed as accumulation at sub-G1 phase at 5 uM after 24 hrs by propidium iodide staining based flow cytometry (reference value: 5.59%); format: functional
NCI-H929 [4] = assay: Cell cycle arrest in human NCI-H929 cells assessed as accumulation at G0/G1 phase at 5 uM after 24 hrs by propidium iodide staining based flow cytometry (reference value: 49.39%); format: functional
NCI-H929 [5] = assay: Cell cycle arrest in human NCI-H929 cells assessed as accumulation at S phase at 5 uM after 24 hrs by propidium iodide staining based flow cytometry (reference value: 13.5%); format: functional
NCI-H929 [6] = assay: Cell cycle arrest in human NCI-H929 cells assessed as accumulation at G2/M phase at 5 uM after 24 hrs by propidium iodide staining based flow cytometry (reference value: 31.63%); format: functional
RPMI-8226 [7] = assay: Cell cycle arrest in human RPMI8226 cells assessed as accumulation at G0/G1 phase at 5 uM after 24 hrs in presence of bortezomib by propidium iodide staining based flow cytometry (reference value: 44.67%); format: functional
RPMI-8226 [8] = assay: Cell cycle arrest in human RPMI8226 cells assessed as accumulation at G2/M phase at 5 uM after 24 hrs in presence of bortezomib by propidium iodide staining based flow cytometry (reference value: 23.94%); format: functional
U-266 [9] = assay: Cell cycle arrest in human U266 cells assessed as accumulation at G2/M phase at 5 uM after 24 hrs in presence of bortezomib by propidium iodide staining based flow cytometry (reference value: 35.13%); format: functional
NCI-H929 [10] = assay: Cell cycle arrest in human NCI-H929 cells assessed as accumulation at sub-G1 phase at 5 uM after 24 hrs in presence of bortezomib by propidium iodide staining based flow cytometry (reference value: 5.59%); format: functional
NCI-H929 [11] = assay: Cell cycle arrest in human NCI-H929 cells assessed as accumulation at G0/G1 phase at 5 uM after 24 hrs in presence of bortezomib by propidium iodide staining based flow cytometry (reference value: 49.39%); format: functional
NCI-H929 [12] = assay: Cell cycle arrest in human NCI-H929 cells assessed as accumulation at S phase at 5 uM after 24 hrs in presence of bortezomib by propidium iodide staining based flow cytometry (reference value: 13.5%); format: functional
RPMI-8226 [13] = assay: Induction of apoptosis in human RPMI8226 cells at 5 uM after 24 hrs by Annexin V/propidium iodide staining based flow cytometry; format: functional, cell-based
NCI-H929 [14] = assay: Induction of apoptosis in human NCI-H929 cells at 5 uM after 24 hrs by Annexin V/propidium iodide staining based flow cytometry; format: functional, cell-based
RPMI-8226 [15] = assay: Induction of apoptosis in human RPMI8226 cells at 5 uM after 24 hrs in presence of bortezomib by Annexin V/propidium iodide staining based flow cytometry; format: functional, cell-based
U-266 [16] = assay: Induction of apoptosis in human U266 cells at 5 uM after 24 hrs in presence of bortezomib by Annexin V/propidium iodide staining based flow cytometry; format: functional, cell-based
RPMI-8226 [17] = assay: Antitumor activity against human RPMI8226 cells xenografted in nude mouse assessed as tumor growth inhibition at 30 mg/kg, iv or ip administered for 5 days followed by 2 days off for 35 days cotreated with bortezomib relative to control; format: functional; settings: read-out: TGI
Procedure, shortened: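 RPMI 8226 cells (1 × 10^7) implanted s.c. in eight-week-old male nude mice. At mean tumor volume 200 mm3, mice randomized into four groups (n = 8). Caliper measurement every 3–4 days, volume L×W²/2. %TGI computed from treated versus control volume changes relative to time 0.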

Mus musculus = assay: Toxicity in nude mouse xenografted with human RPMI8226 cells assessed as change in body weight at 30 mg/kg, iv or ip administered for 5 days followed by 2 days off for 35 days; format: organism-based; settings: in vivo
Procedure, shortened: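 Male 8-week nude mice implanted sc with 1×10^7 RPMI 8226 cells, randomized at ~200 mm3 (n = 8). […] Vehicle: 0.5% EtOH/0.5% Cremophor in 5% dextran.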

[18] = Stability in Sprague-Dawley rat hepatocytes assessed as parent compound remaining at 10 uM after 60 mins by LC-MS/MS analysis; format: ADME, cell-based, Hepatocyte; settings: read-out: Stability
Procedure, shortened: (§1)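 Cryopreserved hepatocytes (Sprague-Dawley rat, beagle dog, human) incubated with compound at 10 µM, 37 °C, for up to 4 h. About 0.5×10^6 cells/well for rat and dog, 0.24×10^6 for human.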

[19] = Stability in human hepatocytes assessed as parent compound remaining at 10 uM after 60 mins by LC-MS/MS analysis; format: ADME, cell-based, Hepatocyte; settings: read-out: Stability; procedure, shortened: as §1
[20] = Half life in beagle dog hepatocytes at 10 uM by LC-MS/MS analysis; format: ADME, cell-based, Canis lupus familiaris, Hepatocyte
Procedure, shortened: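 Substrate depletion in cryopreserved hepatocytes (male SD rat, male beagle dog, human). Compound at 10 µM incubated at 37 °C for up to 4 h. Cell density approximately 0.5 × 10^6 hepatocytes/well for rat and dog, 0.24 × 10^6/well for human. Half-life and CLint derived from depletion; % remaining at 60 min also reported.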

[21] = Intrinsic clearance in Sprague-Dawley rat hepatocytes at 10 uM by LC-MS/MS analysis; format: ADME, cell-based, Hepatocyte; settings: read-out: CLH; procedure, shortened: as §1
[22] = Apparent permeability from apical to basolateral side in human Caco2 cells at 10 uM after 2 hrs by LC-MS/MS analysis; format: ADME, cell-based; settings: Caco-2
Procedure, shortened: (§2)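 Caco-2 cells seeded at 8.4 × 10^4 cells/cm2 on polycarbonate inserts for 21 days. For A→B, donor was apical (HBSS/MES pH 6.5, 10 µM compound) and receiver basolateral (HBSS/HEPES pH 7.4). For B→A, donor was basolateral (HBSS/HEPES pH 7.4, 10 µM) and receiver apical (HBSS/MES pH 6.5). Incubated at 37 °C for 2 h. Receiver sampled at 30, 60, 90 and 120 min, donor at 0 and 120 min.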

[23] = Apparent permeability from apical to basolateral side in human Caco2 cells assessed as drug recovery at 10 uM after 2 hrs by LC-MS/MS analysis; format: ADME, cell-based; settings: Caco-2, read-out: Drug recovery; procedure, shortened: as §2
Salmonella typhimurium [24] = assay: Mutagenicity in Salmonella typhimurium TA98 assessed as increase in number of revertant colonies at 3 to 3000 ug/plate in absence of S9 fraction by Ames test; format: toxicity; settings: salmonella enterica subsp. enterica serovar typhimurium
Procedure, shortened: (§3)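 Ames test, TA98 and TA100. Overnight broth cultures preincubated 20 min at 35-37 °C with compound (DMSO stock) plus Aroclor 1254-induced rat liver S9 mix or PBS, then plated in top agar with 0.05 mM histidine/biotin. Final 3-3000 µg/plate; revertants counted after 72 h at 37 °C. ≥3-fold over vehicle = mutagenic; ≤50% = cytotoxic.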

Salmonella typhimurium [25] = assay: Mutagenicity in Salmonella typhimurium TA100 assessed as increase in number of revertant colonies at 3 to 3000 ug/plate in presence of S9 fraction by Ames test; format: toxicity; settings: salmonella enterica subsp. enterica serovar typhimurium; procedure, shortened: as §3

O=C(NO)c1ccc(CNc2cccc3cccnc23)cc1
Activity (RPMI-8226 [1]): 12.88% | Activity (U-266 [2]): 17.82% | Activity (NCI-H929 [3]): 24.71% | Activity (NCI-H929 [4]): 35.59% | Activity (NCI-H929 [5]): 8.55% | Activity (NCI-H929 [6]): 31.28% | Activity (RPMI-8226 [7]): 6.3% | Activity (RPMI-8226 [8]): 2.33% | Activity (U-266 [9]): 21.52% | Activity (NCI-H929 [10]): 74.13% | Activity (NCI-H929 [11]): 15.77% | Activity (NCI-H929 [12]): 8.6% | Activity (RPMI-8226 [13]): Active | Activity (NCI-H929 [14]): Active | Activity (RPMI-8226 [15]): Active | Activity (U-266 [16]): Active | inhibition in vivo at 30 mg/kg (RPMI-8226 [17]): 86.2% | Activity (Mus musculus): Non-Toxic | remaining at 1 h, 10 µM [18]: 28.4% | remaining at 1 h, 10 µM [19]: 86.4% | half-life at 10 µM [20]: 1.97 h | CLint scaled at 10 µM [21]: 151 mL/min/kg | Papp A→B at 2 h, 10 µM [22]: 24 ×10⁻⁶ cm/s | recovery at 2 h, 10 µM [23]: 72.2% | Activity (Salmonella typhimurium [24]): Non-Toxic | Activity (Salmonella typhimurium [25]): Non-Toxic
